Data reported in PMC3253719 (Anesthesia and Analgesia, 2010).
Read-outs that look alike come from different tables or passages of the source.

What was measured:
rat CB2 receptors [1] = conditions: cited from earlier work
human CB2 receptors = conditions: cited from earlier work
[2] = test system: rats with spinal nerve ligation; experiment: Tactile allodynia, lumbar 5-6 spinal nerve ligation neuropathic pain model; type: in vivo, rat; conditions: for Effect on tactile allodynia: several doses
Outline: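 Male Sprague-Dawley rats (120–150 g). Under isoflurane in 100% O2, the left L6 transverse process was removed and the left L5 and L6 spinal nerves were tightly ligated with 6-0 silk. Neuropathy was confirmed by daily von Frey paw-withdrawal thresholds after ≥30 min acclimation on wire mesh. Compounds were given IP; AM630 (5 mg/kg IP) was given 15 min before the test compound. n = 6–12 per group.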

rat CB1 receptor [3] = target: T1, rat CB1 receptor (Rattus norvegicus, UniProt P20272); experiment: cAMP activation assay, rat CB1; type: cell-based
T1 sequence (P20272 whole entry): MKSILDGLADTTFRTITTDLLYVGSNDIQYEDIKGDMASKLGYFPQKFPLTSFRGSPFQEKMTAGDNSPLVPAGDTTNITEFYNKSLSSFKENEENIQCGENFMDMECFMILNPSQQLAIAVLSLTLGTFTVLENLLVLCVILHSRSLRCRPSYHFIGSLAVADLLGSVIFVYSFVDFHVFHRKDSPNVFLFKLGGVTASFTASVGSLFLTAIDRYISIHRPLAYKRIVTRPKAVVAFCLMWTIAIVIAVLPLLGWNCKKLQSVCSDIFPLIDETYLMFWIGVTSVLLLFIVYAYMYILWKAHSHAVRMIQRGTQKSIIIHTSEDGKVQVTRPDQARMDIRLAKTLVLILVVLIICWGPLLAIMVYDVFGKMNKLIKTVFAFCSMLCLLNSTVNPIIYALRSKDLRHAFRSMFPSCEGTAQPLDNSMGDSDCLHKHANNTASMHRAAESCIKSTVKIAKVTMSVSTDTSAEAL

naïve rats [4] = conditions: 15 mg/kg IP; historical data ref 24; cited from earlier work
rat CB2 receptor [5] = target: T2, rat CB2 receptor (Rattus norvegicus, UniProt Q9QZN9); experiment: cAMP activation assay, rat CB2; type: cell-based
T2 sequence (Q9QZN9 1-360): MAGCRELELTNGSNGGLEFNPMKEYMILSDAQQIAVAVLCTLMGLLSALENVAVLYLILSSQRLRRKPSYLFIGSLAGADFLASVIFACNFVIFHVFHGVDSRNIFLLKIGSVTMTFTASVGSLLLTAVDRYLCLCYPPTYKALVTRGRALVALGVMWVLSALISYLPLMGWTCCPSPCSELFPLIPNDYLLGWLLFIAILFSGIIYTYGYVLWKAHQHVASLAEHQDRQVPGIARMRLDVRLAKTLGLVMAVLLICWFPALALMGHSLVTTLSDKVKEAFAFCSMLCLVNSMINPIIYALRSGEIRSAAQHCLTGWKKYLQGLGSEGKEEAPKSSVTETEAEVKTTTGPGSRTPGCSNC

human CB1 receptor [6] = target: T3, human CB1 receptor (Homo sapiens, UniProt P21554); experiment: GTPγ[35S] functional assay, human CB1; type: biochemical
T3 sequence (P21554 whole entry): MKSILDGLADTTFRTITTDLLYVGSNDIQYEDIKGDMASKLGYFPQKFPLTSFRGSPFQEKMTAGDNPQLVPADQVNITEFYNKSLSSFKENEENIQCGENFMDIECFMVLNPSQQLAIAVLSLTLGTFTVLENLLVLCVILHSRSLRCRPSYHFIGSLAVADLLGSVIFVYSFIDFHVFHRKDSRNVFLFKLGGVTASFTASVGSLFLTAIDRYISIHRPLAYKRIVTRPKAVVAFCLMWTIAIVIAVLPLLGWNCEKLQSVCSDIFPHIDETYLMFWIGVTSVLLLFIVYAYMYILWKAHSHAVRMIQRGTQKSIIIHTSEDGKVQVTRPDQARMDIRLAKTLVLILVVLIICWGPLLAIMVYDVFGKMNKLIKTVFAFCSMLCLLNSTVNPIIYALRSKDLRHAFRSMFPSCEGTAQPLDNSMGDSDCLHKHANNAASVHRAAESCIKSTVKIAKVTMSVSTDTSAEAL

rat CB2 receptors [7] = experiment: Erk1/2; type: cell-based
human CB1 receptor [8] = target: T3, human CB1 receptor; experiment: Radioligand competitive binding assay, human CB1; conditions: Mean Ki Human CB1, [3H]CP 55,940 was used (footnote b)
[9] = test system: paclitaxel-treated CB2^−/− mice; experiment: Tactile allodynia, paclitaxel-induced neuropathic pain model in CB2^−/− mice; type: in vivo, mouse; conditions: 10 mg/kg IP
Outline: (§1)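 Male CB2+/+ or CB2−/− mice (20–25 g), bred and genotyped in-house, were used in a paclitaxel-induced neuropathy model. Once allodynia was established, the test compound was given at 10 mg/kg IP. Tactile paw-withdrawal thresholds were measured with von Frey filaments after ≥30 min acclimation on a wire-mesh floor; n = 5 per group.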

rat CB1 receptor [10] = target: T1, rat CB1 receptor; experiment: GTPγ[35S] functional assay, rat CB1; type: biochemical
human CB2 receptor [11] = target: T4, human CB2 receptor (Homo sapiens, UniProt P34972); experiment: GTPγ[35S] functional assay, human CB2; type: biochemical
T4 sequence (P34972 whole entry): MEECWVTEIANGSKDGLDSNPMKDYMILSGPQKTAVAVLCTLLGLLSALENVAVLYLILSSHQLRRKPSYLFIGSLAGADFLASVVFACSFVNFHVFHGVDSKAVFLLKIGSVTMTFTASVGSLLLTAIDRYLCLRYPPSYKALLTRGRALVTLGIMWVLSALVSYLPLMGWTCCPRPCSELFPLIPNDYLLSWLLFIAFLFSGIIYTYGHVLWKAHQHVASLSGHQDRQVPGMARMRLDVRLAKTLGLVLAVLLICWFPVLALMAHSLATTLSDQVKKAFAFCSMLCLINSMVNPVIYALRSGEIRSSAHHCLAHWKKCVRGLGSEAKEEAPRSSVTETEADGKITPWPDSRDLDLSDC

rat CB2 receptor [12] = target: T2, rat CB2 receptor; experiment: GTPγ[35S] functional assay, rat CB2; type: biochemical
paclitaxel-treated rats = experiment: Tactile allodynia, paclitaxel-induced neuropathic pain model in rats; type: in vivo, rat; conditions: IP
Outline: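 Male Sprague-Dawley rats (120–150 g) received paclitaxel 1.0 mg/kg IP daily for 4 days (cumulative 4 mg/kg) in 10% Cremophor EL in saline, 1 mL/kg. Baseline was taken on day 0, then daily von Frey hind-paw thresholds (≥30 min acclimation on wire mesh) until neuropathy was confirmed. The test compound was given IP, compared with vehicle-treated rats; n = 5 per group. Values were expressed as %MPE and AUC.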

rat CB2 receptor [13] = target: T2, rat CB2 receptor; experiment: Radioligand competitive binding assay, rat CB2
human CB2 receptor [14] = target: T4, human CB2 receptor; experiment: Radioligand competitive binding assay, human CB2
[15] = test system: paclitaxel-treated CB2^+/+ mice; experiment: Tactile allodynia, paclitaxel-induced neuropathic pain model in CB2^+/+ mice; type: in vivo, mouse; conditions: 10 mg/kg IP
Outline: as §1

rat CB1 receptor [16] = target: T1, rat CB1 receptor; experiment: Radioligand competitive binding assay, rat CB1
naïve rats [17] = experiment: Open-field chamber testing; type: in vivo, rat; conditions: 1 mg/kg IP
central nervous system = conditions: IP; cited from earlier work
human CB2 receptor [18] = target: T4, human CB2 receptor; conditions: cited from earlier work
human CB2 receptor [19] = target: T4, human CB2 receptor; conditions: cited from earlier work; remark: listed apart in the source
rat CB2 receptors [20] = conditions: cited from earlier work; remark: listed apart in the source
[21] = test system: rodents with spinal nerve ligation; conditions: cited from earlier work
human CB2 receptor [22] = target: T4, human CB2 receptor; conditions: cited from earlier work; remark: listed apart in the source
human CB2 receptor [23] = target: T4, human CB2 receptor; conditions: cited from earlier work; remark: listed apart in the source
mouse CB2 receptors = conditions: cited from earlier work

In the case of COc1ccc2c(c1)c(CCN1CCOCC1)c(C)n2C(=O)c1cccc(Cl)c1Cl [L768242], the “Functional character at rat CB2” value (rat CB2 receptors [1]) is given as “protean agonists” and the “Functional character at human CB2” value (human CB2 receptors) is given as “protean agonists”.

In the case of COc1ccc(C(=O)c2c(C)n(CCN3CCOCC3)c3cc(I)ccc23)cc1 [AM630, reference compound], the “Effect on paw withdrawal threshold, given alone” value ([2]; 5 mg/kg IP) is reported as “had no effect”.

With CCCCCCN1C(=O)/C(=N\NC(=O)c2ccccc2)c2ccccc21 [MDA19, N′-[(3Z)-1-(1-hexyl)-2-oxo-1,2-dihydro-3H-indol-3-ylidene]benzohydrazide] the EC50 (rat CB1 receptor [3]) was 814 ± 83 nM, the “Functional behaviour in cAMP activation assay, rat CB1” value (rat CB1 receptor [3]) was “agonist” and the Emax (rat CB1 receptor [3]; read-out: cAMP activation assays Rat CB1 Emax) was 89%. The “Effect on exploratory behavior (distance traveled, ambulatory time, vertical movements, zone entries)” value (“Effect on exploratory behavior” for short) (naïve rats [4]) was “had no effect on exploratory behavior”, the “Functional behaviour in cAMP activation assay, rat CB2” value (rat CB2 receptor [5]) was “no activity” and the EC50 (human CB1 receptor [6]) was 922 ± 56 nM. For the same molecule, the “Functional behaviour in GTPγ[35S] assay, human CB1” value (human CB1 receptor [6]) was “agonist”, the Emax (human CB1 receptor [6]; read-out: GTPγ[35S] functional assays Human CB1 Emax) was 64.5% and the “Activation of Erk1/2 after PTX” value (rat CB2 receptors [7]; 200 ng/mL PTX 16 hours before 10 µM MDA19) was “blocked”. For the same molecule, the “Functional behaviour in Erk1/2 activation (phosphorylation of Erk1/2)” value (rat CB2 receptors [7]; 10 µM, 30 minutes, CHO-rCB2 cells) was “behaved as an agonist and induced phosphorylation of Erk1/2”, the “Activation of Erk1/2 after AM630” value (rat CB2 receptors [7]; 20 µM AM630 30 minutes before 10 µM MDA19) was “blocked” and the Ki (human CB1 receptor [8]) was 150 nM. For the same molecule, the “Antiallodynic effects compared with 1 mg/kg WIN 55,212-2 IP” value ([2]; 15 mg/kg IP) was “not significantly different”, the “Antiallodynic effect, area under the curve” value ([2]; 15 mg/kg versus 5 mg/kg or vehicle) was “significantly (P < 0.01) greater antiallodynic effect” and the “Effect on tactile allodynia” value ([2]; IP) was “attenuated tactile allodynia in a dose-related manner”. The “Antiallodynic effect after pretreatment with AM630” value ([2]; MDA19 10 mg/kg IP, AM630 5 mg/kg IP 15 minutes before, P < 0.05) was “significantly reversed”, the “Efficacy in attenuating tactile allodynia” value ([2]; after a 15 mg/kg dose IP) was 70% ± 10% and the “Effect on mechanical allodynia” value [9] was “had no effect”. For the same molecule, the EC50 (rat CB1 receptor [10]) was 427 ± 35 nM, the “Functional behaviour in GTPγ[35S] assay, rat CB1” value (rat CB1 receptor [10]) was “agonist” and the Emax (rat CB1 receptor [10]; read-out: GTPγ[35S] functional assays Rat CB1 Emax) was 54%. The EC50 (human CB2 receptor [11]) was 83 ± 19 nM, the “Functional behaviour in GTPγ[35S] assay, human CB2” value (human CB2 receptor [11]) was “agonist” and the Emax (human CB2 receptor [11]; read-out: GTPγ[35S] functional assays Human CB2 Emax) was 65.4%. For the same molecule, the EC50 (rat CB2 receptor [12]) was 19.7 ± 14 nM, the “Functional behaviour in GTPγ[35S] assay, rat CB2” value (rat CB2 receptor [12]) was “inverse agonist” and the Emax (rat CB2 receptor [12]; read-out: GTPγ[35S] functional assays Rat CB2 Emax) was -42%. For the same molecule, the “Effect on mechanical allodynia” value (paclitaxel-treated rats; versus vehicle-treated rats) was “suppressed mechanical allodynia”, the “%MPE paw withdrawal threshold AUC versus vehicle” value (paclitaxel-treated rats; n = 5 per group) was “significantly different (P < 0.05)” and the Ki (rat CB2 receptor [13]) was 16.3 ± 2.1 nM. The “Affinity ratio rat CB2 over rat CB1” value (rat CB2 receptor [13]; from Ki values) was roughly 70 fold, the Ki (human CB2 receptor [14]) was 43.3 ± 10.3 nM and the “Effect on mechanical allodynia” value [15] was “suppressed mechanical allodynia”. The “Time of peak effect for reversing mechanical allodynia” value [15] was 30 min and the Ki (rat CB1 receptor [16]) was 1130 ± 574 nM.

For Cc1c(C(=O)c2cccc3ccccc23)c2cccc3c2n1[C@H](CN1CCOCC1)CO3 [WIN 55,212-2, reference compound], the Adverse effects ([2]; 3 mg/kg IP) was “immobility and increased sensitivity to noise and handling”, the “Effect on tactile allodynia” value ([2]; IP) was “attenuated tactile allodynia in a dose-related manner” and the ED50 tactile allodynia ([2]; IP, at 15 minutes, 95% CI = 0.5–0.9 mg/kg) was 0.7 mg/kg. The “Effect on exploratory behavior” value (naïve rats [17]) was “significantly decreased exploratory behavior” and the “Doses with adverse effects in the central nervous system” value (central nervous system) was greater than 1 mg/kg.

For CN1CCCCC1Cn1cc(C(=O)c2cc([N+](=O)[O-])ccc2I)c2ccccc21 (centres unmarked) [AM1241, (2-iodo-5-nitrophenyl)-[1-(1-methylpiperidin-2-ylmethyl)-1H-indol-3-yl]methanone], the “Functional behaviour in fluorometric image plate reader functional assays” value (human CB2 receptor [18]) is listed as “apparent antagonist”, the “Functional behaviour in Erk activation assays” value (human CB2 receptor [19]) is listed as “apparent agonist” and the “Functional behaviour in cAMP inhibition assays, rat CB2” value (rat CB2 receptors [20]) is listed as “inverse agonist”. For the same molecule, the “Effect on tactile allodynia” value [21] was “attenuated tactile allodynia in a dose-related manner”, the “Functional behaviour in cyclase assays” value (human CB2 receptor [22]) was “neutral antagonist” and the “Functional behaviour in cyclase assays at lower forskolin concentrations” value (human CB2 receptor [22]; lower forskolin concentrations) was “agonist”. The “Functional behaviour in cAMP inhibition assays, human CB2” value (human CB2 receptor [23]) was “agonist” and the “Functional behaviour in cAMP inhibition assays, mouse CB2” value (mouse CB2 receptors) was “inverse agonist”.

For CCCCCCC(C)(C)c1ccc([C@@H]2C[C@H](O)CC[C@H]2CCCO)c(O)c1 [CP 55,940, reference compound], the “Functional behaviour in cAMP activation assay, rat CB2” value (rat CB2 receptor [5]) was “strong agonist activity”, the “cAMP activation assays Rat CB2 Emax” value (rat CB2 receptor [5]; forskolin 10 µM, NA = not active at 1 µM) was 100% and the “Functional behaviour in GTPγ[35S] assay, rat CB2” value (rat CB2 receptor [12]) was “agonist activity”. The EC50 (rat CB2 receptor [12]; read-out: GTPγ[35S] functional assays Rat CB2 EC50, agonism) was 2.3 ± 1.8 nM and the “GTPγ[35S] functional assays Rat CB2 Emax” value (rat CB2 receptor [12]; relative to efficacy of CP 55,940) was 112%.

With O=C(CCCN1CCC(O)(c2ccc(Cl)cc2)CC1)c1ccc(F)cc1 [haloperidol] the “Effect on exploratory behavior” value (naïve rats [17]) was “significantly decreased exploratory behavior”.

In the case of CN1CCCCC1Cn1cc(C(=O)c2cc([N+](=O)[O-])ccc2I)c2ccccc21 (single isomer, unassigned; (+)) [(+)AM1241], the “Functional character at rat CB2” value (rat CB2 receptors [1]) is listed as “protean agonists” and the “Functional character at human CB2” value (human CB2 receptors) is listed as “protean agonists”.
